Measured values collected from several papers.
Lines come from different studies, so protocols differ.
Target: Serine/threonine-protein kinase MARK2 (MARK2, Homo sapiens, UniProt Q7KZI7)

Structure (SMILES)	effect on	mode	technique	cell line	tested at	quantity	value
CC/C(=N\NC(=O)NCc1cccc(O)c1)c1ccc(O)c(C)c1O	enzyme activity	inhibitor	–	–	0.1 µM	inhibition	-5.8%
CC(C)CC(=O)N1CCc2nc(-c3ccc(Br)cc3)nc(N(C)Cc3ccccc3)c2C1	cell-free assay	–	competition with immobilised ligand	–	0.1 µM	remaining binding	100%
NS(=O)(=O)c1ccc(CNc2nc(Nc3cccc(CN4CCOCC4)c3)ncc2C2CC2)cc1	enzyme activity	inhibitor	radiometric	–	1 µM	remaining activity	98%
Cc1cc(-n2nc(Cc3cc(F)cc(C(F)(F)F)c3)nc2C)ccc1C(N)=O	cell-free assay	–	competition with immobilised ligand	–	1 µM	remaining binding	89%
COc1cc(Nc2cnc(C#N)c(O[C@H](C)CN(C)C)n2)ncc1-c1cnn(C)c1	enzyme activity	inhibitor	radiometric	–	10 µM	remaining activity	57%
Cc1nn(CC(F)(F)F)cc1Nc1nccc(NCc2ccc(S(N)(=O)=O)cc2)n1	enzyme activity	inhibitor	radiometric	–	1 µM	remaining activity	108%
C[C@@H]1CCN(C(=O)CC#N)C[C@@H]1N(C)c1ncnc2[nH]ccc12	cell-free assay	inhibitor	–	–	0.5 µM	remaining signal	91.8%
Cc1ccc(NC(=O)c2ccc(C)c(C(F)(F)F)c2)cc1C#Cc1nn(C2CCC(O)CC2)c2ncnc(N)c12 (stereo not drawn)	cell-free assay	–	–	–	10 µM	remaining signal	98%
COc1cc2ncnc(Nc3ccc(Oc4ccccc4)cc3C)c2cc1OC	enzyme activity	inhibitor	–	–	1 µM	inhibition	7%
c1cc(CN2CCOCC2)cc(Nc2ncc(C3CC3)c(NCCc3c[nH]cn3)n2)c1	enzyme activity	inhibitor	radiometric	–	1 µM	remaining activity	14%
CCCCNc1ncc2c(-c3ccc(F)cc3)nn(C[C@H]3CC[C@H](N)CC3)c2n1	target engagement in cells	inhibitor	chemoproteomics	–	20 mM	inhibition	18%
O=C(Nc1cnc(Oc2ccc(F)cc2)nc1)N1CCc2ncccc2[C@@H]1c1ccc(F)cc1	cell-free assay	–	competition with immobilised ligand	–	1 µM	remaining binding	90%
CNC(=O)c1cc(Oc2ccc(NC(=O)Nc3ccc(Cl)c(C(F)(F)F)c3)cc2)ccn1	enzyme activity	inhibitor	–	–	0.3 µM	inhibition	28%
C[C@@H]1CN(c2cc(-c3nn(C)c4ccc(OC5(C)CC5)cc34)ncn2)C[C@H](C)O1	cell-free assay	–	competition with immobilised ligand	–	1 µM	remaining binding	89%
Cc1nn(CC(F)(F)F)cc1Nc1ncc(C2CC2)c(NCc2ccc(S(N)(=O)=O)cc2)n1	enzyme activity	inhibitor	radiometric	–	1 µM	remaining activity	100%
CC(=O)N1CCC(c2ccc(C(=O)NC3=NCCN3)cc2C(F)(F)F)CC1	cell-free assay	–	competition with immobilised ligand	–	1 µM	remaining binding	100%
Brc1cnc(Nc2cccc(CN3CCOCC3)c2)nc1NCCc1c[nH]cn1	enzyme activity	inhibitor	radiometric	–	1 µM	remaining activity	5%
CNc1cc(Oc2cc(C(=O)Nc3cc(N4CCN(C)CC4)cc(C(F)(F)F)c3)ccc2C)ncn1	target engagement in cells	inhibitor	chemoproteomics	Huh-7	1 µM	inhibition	-25.4%
